{"data": "Measurements gathered from unrelated publications", "target": "Muscarinic acetylcholine receptor M2 (CHRM2, Homo sapiens, UniProt P08172)", "tested at": "10 µM", "One construct used (P08172 1-466)": "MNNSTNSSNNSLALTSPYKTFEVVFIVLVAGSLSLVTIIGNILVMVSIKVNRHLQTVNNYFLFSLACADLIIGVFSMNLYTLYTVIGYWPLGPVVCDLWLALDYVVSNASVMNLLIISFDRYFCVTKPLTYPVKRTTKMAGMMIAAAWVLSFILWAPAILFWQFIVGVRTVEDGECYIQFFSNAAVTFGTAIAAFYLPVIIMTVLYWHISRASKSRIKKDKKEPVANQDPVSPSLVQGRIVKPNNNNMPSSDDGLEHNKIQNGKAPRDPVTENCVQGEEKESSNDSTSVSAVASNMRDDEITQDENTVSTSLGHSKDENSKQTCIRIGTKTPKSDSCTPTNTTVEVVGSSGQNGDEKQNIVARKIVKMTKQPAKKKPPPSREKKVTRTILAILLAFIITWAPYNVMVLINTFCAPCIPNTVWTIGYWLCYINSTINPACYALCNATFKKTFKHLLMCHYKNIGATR", "note": "Lines come from different studies, so protocols differ."}
{"Compound": "O=C(Nc1ccc(S(=O)(=O)N2CCC(Cl)CC2)cc1)c1ccc([N+](=O)[O-])o1", "read-out": "ligand displacement", "technique": "radioligand", "inhibition": "10%"}
{"Compound": "CCN(CC)c1ccc(C2Nc3ccc(C(=O)c4ccccc4)cc3NC3=C2C(=O)CC(C)(C)C3)cc1 (centres unmarked)", "read-out": "ligand displacement", "technique": "radioligand", "inhibition": "-1%"}
{"Compound": "O=C(NNS(=O)(=O)c1ccccc1F)c1cc(F)cc(-c2ccccn2)c1", "read-out": "cell-free assay", "inhibition": "15.9%"}
{"Compound": "N#Cc1cc(Cn2c(N3CCCC3)nc3ccccc32)ccc1F", "read-out": "ligand displacement", "inhibition": "7.75%"}
{"Compound": "COc1cc(NC(C)=O)c(Cl)cc1C(=O)Nc1nccs1", "read-out": "cell-free assay", "inhibition": "-25.3%"}
{"Compound": "CCN(Cc1ccccc1C(F)(F)F)C(=O)C1CCN(S(=O)(=O)c2ccc3[nH]ncc3c2)CC1", "read-out": "ligand displacement", "technique": "radioligand", "inhibition": "1%"}
{"Compound": "O=C(c1ccc(Cl)cc1)N(Cc1ccccc1)C1CCCCC1", "read-out": "cell-free assay", "inhibition": "38.2%"}
{"Compound": "O=C1N=C(N2CCCCN2)S/C1=C\\c1ccc(F)cc1O", "read-out": "ligand displacement", "technique": "radioligand", "inhibition": "< 10%"}
{"Compound": "CC1CCN(c2ccnc(NCc3cn(C)cn3)n2)CC1", "read-out": "ligand displacement", "inhibition": "7.21%"}
{"Compound": "CCCNc1nc2ccccc2n1Cc1ccc(Cl)cc1", "read-out": "ligand displacement", "inhibition": "13.7%"}
{"Compound": "Ic1cccc2cnccc12", "read-out": "ligand displacement", "technique": "radioligand", "inhibition": "0%"}
